Measured values taken from ChEMBL document CHEMBL4689842, “EUbOPEN Chemogenomics Library wave 1” (2021).

Columns and labels:
Assay type in all cases: toxicity, cell-based
[1] = system: Fibroblast; experiment: Multiplex assay against human fibroblast
Outline: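 Cells were classed with CellPathfinder machine-learning gating, first as Hoechst high-intensity objects or normal cells, then (normal cells) as healthy, pyknosed or fragmented nuclei, and finally (pyknosed cells) as mitotic or apoptotic. Staining of live cells at seeding used Hoechst33342, BioTracker Green Microtubule Cytoskeleton Dye, MitoTracker Red and Annexin V Alexa Fluor 680, with imaging on a CQ1 microscope at 37°C and 5% CO2 after compound addition. Tubulin, mitochondrial-mass and membrane-permeability phenotypes are per cents of healthy-nucleus cells.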

[2] = system: Fibroblast; experiment: Incucyte cell viability with human fibroblast; conditions: 10 µM, compound concentration 10 uM; note: filed as whole numbers so only -1 and 0 and 1 occur
[3] = system: U2OS; experiment: Incucyte cell viability with U2OS; conditions: human, 10 µM, compound concentration 10 uM; note: filed as whole numbers so only -1 and 0 and 1 occur
[4] = 12 h, 1 µM, compound concentration 1 uM, replicate 1
[5] = 12 h, 1 µM, compound concentration 1 uM, replicate 2
[6] = 12 h, 10 µM, compound concentration 10 uM, replicate 1
[7] = 12 h, 10 µM, compound concentration 10 uM, replicate 2
[8] = 24 h, 1 µM, compound concentration 1 uM, replicate 1
[9] = 24 h, 1 µM, compound concentration 1 uM, replicate 2
[10] = 24 h, 10 µM, compound concentration 10 uM, replicate 1
[11] = 24 h, 10 µM, compound concentration 10 uM, replicate 2
[12] = 48 h, 1 µM, compound concentration 1 uM, replicate 1
[13] = 48 h, 1 µM, compound concentration 1 uM, replicate 2
[14] = 48 h, 10 µM, compound concentration 10 uM, replicate 1
[15] = 48 h, 10 µM, compound concentration 10 uM, replicate 2
[16] = 6 h, replicate number 1, timepoint 6 hours
[17] = 12 h, replicate number 1, timepoint 12 hours
[18] = 18 h, replicate number 1, timepoint 18 hours
[19] = 24 h, replicate number 1, timepoint 24 hours

## N#Cc1cccc(C(=O)Nc2cc(-c3ccccc3)nn2-c2ccccc2)c1
[1]; [4]
  Population Apoptotic (%): 66%
  Population Fragmented Nuclei (%): 21%
  Population Healthy Nuclei (%): 48%
  Population Hoechst High Intensity Objects (%): 11%
  Population Membrane Permeable-Phenotype (%): 22%
  Population Mitochondria Different-Phenotype (%): 6%
  Population Mitotic Cells (%): 34%
  Population Normal (%): 88%
  Population Pyknosed Nuclei (%): 30%
  Population Tubulin-Different-Phenotype (%): 48%
  Total Cell Count: 186
[1]; [5]
  Population Apoptotic (%): 16%
  Population Fragmented Nuclei (%): 5%
  Population Healthy Nuclei (%): 84%
  Population Hoechst High Intensity Objects (%): 3%
  Population Membrane Permeable-Phenotype (%): 6%
  Population Mitochondria Different-Phenotype (%): 8%
  Population Mitotic Cells (%): 83%
  Population Normal (%): 96%
  Population Pyknosed Nuclei (%): 10%
  Population Tubulin-Different-Phenotype (%): 16%
  Total Cell Count: 59
[1]; [6]
  Population Apoptotic (%): 50%
  Population Fragmented Nuclei (%): 15%
  Population Healthy Nuclei (%): 42%
  Population Hoechst High Intensity Objects (%): 8%
  Population Membrane Permeable-Phenotype (%): 23%
  Population Mitochondria Different-Phenotype (%): 15%
  Population Mitotic Cells (%): 50%
  Population Normal (%): 91%
  Population Pyknosed Nuclei (%): 42%
  Population Tubulin-Different-Phenotype (%): 82%
  Total Cell Count: 134
[1]; [7]
  Population Apoptotic (%): 45%
  Population Fragmented Nuclei (%): 9%
  Population Healthy Nuclei (%): 60%
  Population Hoechst High Intensity Objects (%): 9%
  Population Membrane Permeable-Phenotype (%): 15%
  Population Mitochondria Different-Phenotype (%): 84%
  Population Mitotic Cells (%): 55%
  Population Normal (%): 90%
  Population Pyknosed Nuclei (%): 30%
  Population Tubulin-Different-Phenotype (%): 97%
  Total Cell Count: 72
[1]; [8]
  Population Apoptotic (%): 47%
  Population Fragmented Nuclei (%): 17%
  Population Healthy Nuclei (%): 49%
  Population Hoechst High Intensity Objects (%): 8%
  Population Membrane Permeable-Phenotype (%): 34%
  Population Mitochondria Different-Phenotype (%): 6%
  Population Mitotic Cells (%): 52%
  Population Normal (%): 91%
  Population Pyknosed Nuclei (%): 33%
  Population Tubulin-Different-Phenotype (%): 69%
  Total Cell Count: 180
[1]; [9]
  Population Apoptotic (%): 14%
  Population Fragmented Nuclei (%): 3%
  Population Healthy Nuclei (%): 86%
  Population Hoechst High Intensity Objects (%): 4%
  Population Membrane Permeable-Phenotype (%): 1%
  Population Mitochondria Different-Phenotype (%): 8%
  Population Mitotic Cells (%): 85%
  Population Normal (%): 95%
  Population Pyknosed Nuclei (%): 10%
  Population Tubulin-Different-Phenotype (%): 7%
  Total Cell Count: 68
[1]; [10]
  Population Apoptotic (%): 45%
  Population Fragmented Nuclei (%): 20%
  Population Healthy Nuclei (%): 39%
  Population Hoechst High Intensity Objects (%): 6%
  Population Membrane Permeable-Phenotype (%): 36%
  Population Mitochondria Different-Phenotype (%): 4%
  Population Mitotic Cells (%): 54%
  Population Normal (%): 93%
  Population Pyknosed Nuclei (%): 39%
  Population Tubulin-Different-Phenotype (%): 93%
  Total Cell Count: 119
[1]; [11]
  Population Apoptotic (%): 42%
  Population Fragmented Nuclei (%): 9%
  Population Healthy Nuclei (%): 67%
  Population Membrane Permeable-Phenotype (%): 30%
  Population Mitochondria Different-Phenotype (%): 71%
  Population Mitotic Cells (%): 57%
  Population Pyknosed Nuclei (%): 22%
  Population Tubulin-Different-Phenotype (%): 95%
  Total Cell Count: 66
[1]; [12]
  Population Apoptotic (%): 57%
  Population Fragmented Nuclei (%): 31%
  Population Healthy Nuclei (%): 44%
  Population Hoechst High Intensity Objects (%): 12%
  Population Membrane Permeable-Phenotype (%): 26%
  Population Mitochondria Different-Phenotype (%): 3%
  Population Mitotic Cells (%): 42%
  Population Normal (%): 87%
  Population Pyknosed Nuclei (%): 24%
  Population Tubulin-Different-Phenotype (%): 50%
  Total Cell Count: 166
[1]; [13]
  Population Apoptotic (%): 0%
  Population Fragmented Nuclei (%): 28%
  Population Healthy Nuclei (%): 69%
  Population Hoechst High Intensity Objects (%): 8%
  Population Membrane Permeable-Phenotype (%): 12%
  Population Mitochondria Different-Phenotype (%): 5%
  Population Mitotic Cells (%): 100%
  Population Normal (%): 91%
  Population Pyknosed Nuclei (%): 1%
  Population Tubulin-Different-Phenotype (%): 57%
  Total Cell Count: 112
[1]; [14]
  Population Apoptotic (%): 41%
  Population Fragmented Nuclei (%): 30%
  Population Healthy Nuclei (%): 40%
  Population Hoechst High Intensity Objects (%): 12%
  Population Membrane Permeable-Phenotype (%): 28%
  Population Mitochondria Different-Phenotype (%): 4%
  Population Mitotic Cells (%): 58%
  Population Normal (%): 87%
  Population Pyknosed Nuclei (%): 28%
  Population Tubulin-Different-Phenotype (%): 95%
  Total Cell Count: 126
[1]; [15]
  Population Apoptotic (%): 23%
  Population Fragmented Nuclei (%): 45%
  Population Healthy Nuclei (%): 45%
  Population Hoechst High Intensity Objects (%): 34%
  Population Membrane Permeable-Phenotype (%): 25%
  Population Mitochondria Different-Phenotype (%): 1%
  Population Mitotic Cells (%): 76%
  Population Normal (%): 65%
  Population Pyknosed Nuclei (%): 9%
  Total Cell Count: 214
[2]; 0 h, replicate number 1, timepoint 0 hours
  Growth Rate: 0
[2]; [16]
  Growth Rate: 0
[2]; [17]
  Growth Rate: 0
[2]; [18]
  Growth Rate: 0
[2]; 18 h, replicate number 2, timepoint 18 hours
  Growth Rate: 1
[2]; [19]
  Growth Rate: 0
[2]; 24 h, replicate number 2, timepoint 24 hours
  Growth Rate: 1
[3]; 0 h, replicate number 2, timepoint 0 hours
  Growth Rate: 0
[3]; [16]
  Growth Rate: 0
[3]; [17]
  Growth Rate: 0
[3]; 12 h, replicate number 2, timepoint 12 hours
  Growth Rate: 1
[3]; [18]
  Growth Rate: 0
[3]; [19]
  Growth Rate: 0
